Source: PubChem (several laboratories)
Calb FLC: C. albicans growth inhibition with fluconazole, primary screen, CaCi-2 strain, Alamar Blue fluorescence; 300,000 compounds, 0.57% hits; C. albicans CaCi-2 (fluconazole-resistant clinical isolate) + fluconazole, 48 h; growth inhibition, % (concentration not given with the values); AID 1979, 2009;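 active means growth inhibition above about 58% in most replicates, limit read from the data, passing the limit was not always enough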;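 further: all wells also contain fluconazole at 8 µg/ml as a sub-toxic cotreatment; 0% = median of DMSO wells and 100% = median of geldanamycin control wells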
SR-BI uptake up: activators of SR-BI mediated DiI-HDL uptake, primary screen, ldlA[mSR-BI] CHO cells, DiI fluorescence; 3 h; 100 = double the neutral-control signal; AID 504775, 2011; 320,000 compounds, 0.096% hits; activation, % at 12.5 µM;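 active means mean replicate activation of at least 60% and every replicate at or above 60%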;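 further: 0% = median plate neutral-control signal and 100% = twice that signal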
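Material: SR-BI-overexpressing, LDLR-lacking CHO cells | Dosing: Single compound concentration, delivered by pin transfer | Probe or stimulus: Labelled HDL, 10 µg/mL | Signal: Bottom-read cell fluorescence after medium removal, ex 550/em 595 nm | Schedule: 3 h, 37 °C | Evaluation: HDL uptake via cellular fluorescence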
HTR2A ag: mouse Htr2a agonists via beta-arrestin recruitment, primary screen, cell-based, luminescence; activation, % at 7.6 µM; 360,000 compounds, 0.66% hits; CHO-K1 mHTR2A beta-arrestin complementation; percent of 30 µM serotonin response; 5-hydroxytryptamine receptor 2A (Mus musculus), P35363; AID 624169, 2012;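 active means activation above a run cutoff, the mean activation of all tested compounds plus 3 SD, cut at about 14% in these data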;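 further: 0% = plate median of compound wells and 100% = 30 µM serotonin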
MIN6 prolif: inducers of MIN6 beta-cell proliferation, primary screen, ATP luminescence, uHTS; MIN6 cells proliferation, ATPlite luminescence, 48 h; cells starved in 0.2% serum; 100% = growth in 10% serum; proliferation, % at 10 µM; 330,000 compounds, 0.29% hits; AID 2380, 2010;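 active means compounds whose signal lies at least 3.5 SD above the mean of all wells on their plate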;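 further: 0% = DMSO-treated cells in low-serum medium and 100% = 10% serum control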
Ins promoter up: insulin promoter activators in MIN6 cells, imaging, high-content screening, mouse beta cells | MIN6 insulin promoter-GFP reporter; hits give high values | z-score at 5 µM | 190,000 compounds, 0.3% hits;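 active means z-score above 3 at 5 µM with at least 500 cells counted in the well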
SR-BI HDL uptake: inhibitors of SR-BI mediated HDL lipid uptake, primary screen, ldlA[mSR-BI] cells, fluorescence, single point; Scavenger receptor class B member 1 (Mus musculus), Q61009; 320,000 compounds, 0.96% hits; AID 488896, 2010; ldlA[mSR-BI] CHO cells, DiI-HDL uptake fluorescence, 3 h; inhibition, % at 12.5 µM;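 active means mean replicate inhibition of at least 70% and a set share of replicates each scoring 70 or more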;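 further: 0% = median of neutral control wells and 100% = median of positive control wells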
Target sequence (Q61009 whole entry, looked up): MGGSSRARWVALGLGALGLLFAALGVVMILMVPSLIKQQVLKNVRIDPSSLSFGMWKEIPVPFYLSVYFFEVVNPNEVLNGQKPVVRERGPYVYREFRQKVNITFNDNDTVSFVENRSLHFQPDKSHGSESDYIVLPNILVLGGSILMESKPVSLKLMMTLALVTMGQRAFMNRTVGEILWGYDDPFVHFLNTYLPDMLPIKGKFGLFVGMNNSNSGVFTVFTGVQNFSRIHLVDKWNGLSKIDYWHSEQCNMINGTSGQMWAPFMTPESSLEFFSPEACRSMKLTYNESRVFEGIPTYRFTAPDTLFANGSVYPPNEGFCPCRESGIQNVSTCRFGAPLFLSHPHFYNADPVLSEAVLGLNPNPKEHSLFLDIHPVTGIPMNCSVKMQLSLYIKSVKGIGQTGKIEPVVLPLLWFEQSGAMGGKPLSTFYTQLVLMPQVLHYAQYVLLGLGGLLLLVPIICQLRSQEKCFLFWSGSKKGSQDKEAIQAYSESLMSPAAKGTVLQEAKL
OPRM1 ag: OPRM1 agonists via beta-arrestin recruitment, confirmation, counter-screen for mouse HTR2A agonist project, cell-based, luminescence, single concentration; activation, % at 9.3 µM; U2OS OPRM1 beta-arrestin PathHunter; DMSO 0%, DAMGO 9.3 µM 100%; 2,300 compounds, 5.3% hits; shares compounds with HTR2A ag;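 active means mean activation above the mean of DMSO-only wells plus 3 SD, cut at about 0.5% in these data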
m5-HT2A ag conf: mouse HTR2A agonists, beta-arrestin recruitment, confirmation, cell-based, luminescence, CHO-K1 PathHunter, triplicate; DMSO 0%, 30 µM serotonin 100%; activation, % at 7.6 µM; shares compounds with HTR2A ag; 2,300 compounds, 19% hits;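 active means mean activation across triplicates above the hit threshold derived in the original primary screen, cut at about 15% in these data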
* hit, by the source's call; ? = inconclusive; / = no result shown. Sampled rows, rich in hits. Any-hit rate of the full collection: about 2.4%.

SMILES	Calb FLC	SR-BI uptake up	HTR2A ag	MIN6 prolif	Ins promoter up	SR-BI HDL uptake	OPRM1 ag	m5-HT2A ag conf
CCOC(=O)N1CCN(C(=O)c2[nH]c(C(F)(F)F)nc2-c2ccccc2)CC1	/	/	6	/	/	/	/	/
COc1ccc(CCNC(=O)CSc2nc(=O)n3cc(C)ccc3n2)cc1OC	1	8	-3	-1	/	-8	/	/
COc1ccc(NS(=O)(=O)c2ccc(C)c(C(=O)NCC(c3ccco3)N(C)C)c2)cc1 (stereo not given)	-11	2	16*	5	/	-2	0	-3
O=C(CCCOC(=O)c1ccc(O)cc1O)c1ccc(Br)cc1	/	-5	0	-3	/	5	/	/
COc1cc(C(=O)NCC(=O)OCC(=O)c2ccc[nH]2)cc(OC)c1OC	-2	6	-2	-4	0.31	-6	/	/
O=C(OCc1cccc(F)c1)c1ccc2c(=O)n3c(nc2c1)CCC3	7	/	18*	-1	0.46	/	-1	-4
Cc1cc(CSc2nc(C)cc(=O)[nH]2)c2ncccc2c1	31	11	16*	-1	-0.33	-11	-1	3
CCOC(=O)C1=C(N)Oc2cc(O)ccc2C1c1ccc(C)cc1 (stereo not given)	-2	-24	31*	-4	/	24	1.1*	-1
O=C(N/N=C/C=C/c1ccccc1[N+](=O)[O-])c1cccs1	-3	-38	0	1	-0.34	38	/	/
CCCCn1c(N)c(N(C(=O)CSc2nncn2-c2ccccc2)C2CCCC2)c(=O)[nH]c1=O	/	25	-1	/	/	-25	/	/
O=[N+]([O-])c1c(C(Cl)Cl)nn(-c2ccccc2)c1N1CCOCC1	37	-16	0	0	-1.5	16	/	/
C[C@H](O)[C@@H]1CN2CCc3c([nH]c4ccccc34)[C@@H]2C[C@@H]1N(C)C(=O)Nc1ccc(Br)cc1	/	/	16*	/	/	/	/	27*
COc1ccc(COCC(O)CN2CCc3ccccc3C2)cc1OC (stereo not given)	-19	4	21*	-1	0.36	-4	0	4
Oc1c(C(c2ccccc2)N2CCCCC2)ccc2ccccc12 (stereo not given)	/	/	7	/	/	/	/	/
O=C(O)CCc1ccc(S(=O)(=O)Nc2cc(C(F)(F)F)ccc2N2CCCC2)cc1	/	14	5	0	/	-14	/	/
CCC(=O)NCc1ccc2[nH]c(C)cc2c1	6	/	3	4	0.49	/	/	/
CCS(=O)(=O)Nc1ccc(-c2cc(-c3ccccc3)c3cc(C)ccc3n2)cc1	-2	-42	15*	/	0.56	42	0	4
O=C(NS(=O)(=O)Nc1ccccc1)C1=C(N2CCCC2)COC1=O	/	27	9	-1	/	-27	/	/
O=C(Cc1c(Cl)cccc1Cl)OCc1ccccn1	0	/	-2	1	/	/	/	/
O=C(N/N=C/c1ccc[nH]1)c1cc2ccccc2cc1O	?	-4	-5	-3	/	4	/	/
COc1cccc(Cn2cnc(-c3ccccc3OC)c2-c2cccs2)c1	/	/	24*	/	/	/	-1	-7
COc1ccccc1CNC(=O)C1CCC(CNS(=O)(=O)c2ccc(F)cc2)CC1 (stereo not given)	-6	-43	21*	-2	/	43	-1	2
O=C(Nc1ccccc1)Nc1nnc(-c2cccs2)s1	5	4	21*	0	0.37	-4	0	-2
O=C(COC(=O)C1=COCCO1)NCc1ccc(Cl)cc1	4	12	0	-3	-0.02	-12	/	/
CC(Cc1c[nH]c2ccccc12)NC(=O)OCCCl (stereo not given)	8	3	20*	0	0.43	-3	-1	-1
SMILES	Calb FLC	SR-BI uptake up	HTR2A ag	MIN6 prolif	Ins promoter up	SR-BI HDL uptake	OPRM1 ag	m5-HT2A ag conf
COc1cccc(C(C#N)NCCCNC(C#N)c2cccc(OC)c2OC)c1OC (stereo not given)	/	-16	4	/	/	16	/	/
COC(=O)CCC(=O)NNC(=O)c1ccc([N+](=O)[O-])cc1	-13	3	14*	0	1.3	-3	0	6
COc1ccc(-c2n[nH]c(C)c2-c2ccc(Cl)cc2)c(O)c1OC	5	-34	22*	-5	-0.03	34	0	7
COc1ccccc1CNC(=O)COC(=O)c1cnc(C)cn1	/	/	12	/	/	/	/	/
COCC(=O)Oc1cc(-c2ccc(C)cc2C)c(OC(=O)COC)c(-c2ccc(C)cc2C)c1	/	/	-1	/	/	/	/	/
COc1ccc(N(C)S(=O)(=O)c2cccc(C(=O)Nc3nnc(C)s3)c2)cc1	/	/	-1	-4	/	-5	/	/
C=CCNc1nc(-c2cccc(OC)c2O)nc2ccccc12	?	-76	42*	7	-0.97	76*	0	24*
COc1cc(/C=C/C(=O)c2ccc3c(c2)OCCO3)cc(Br)c1OCC(=O)N(C)C	2	-39	18*	-4	/	38	-1	-6
Cc1ccccc1N/C(=N/S(=O)(=O)c1ccccc1)c1ccc(F)cc1	-3	/	4	-2	-0.2	/	/	/
COc1cc2c3nnc(-c4ccc(F)cc4)c-3cn(Cc3ccc(F)cc3)c2cc1OC	?	18	18*	-7	/	-18	0	15*
Cc1cc(O)c(-c2cc(C(=O)Nc3sc4c(c3C(=O)NCc3ccco3)CCC4)[nH]n2)cc1C	-1	/	0	-6	-1.1	/	/	/
CCc1ccc(NC(=O)Cn2nnc(C(=O)NCCc3ccc(OC)c(OC)c3)c2N)cc1	-1	-64	17*	4	/	64	0	2
NC(=O)c1ccc(NC(=O)CCN=C2NS(=O)(=O)c3ccccc32)cc1	-16	0	1	-1	/	0	/	/
